Experimental data collected from several papers.
Each line is one published result; the experiments were not run side by side. Converted amounts (≈) assume the structure as drawn.

CC1=NN(CNC(=O)c2ccccc2)C(=O)C1=NNn1c(-c2ccccc2)nc2ccccc2c1=O  MIC (Trichophyton rubrum; microbial growth; broth dilution): 104 µM (≈ 49.8 µg/mL)
CCCCc1nc2ncccn2c1NC(C)(C)CC(C)(C)C  IC50 (Leishmania amazonensis; parasite growth; MTT; 72 h; promastigote): 47.8 µM
Cc1[nH]c(C)c(-c2ccc(OCc3cccc(C(F)(F)F)c3)nc2)c(=O)c1Br  IC50 (HEK293; cell growth or viability): > 10 µM
c1cnc2nc(-c3ccc4c(c3)OCO4)c(NCCN3CCOCC3)n2c1  IC50 (Leishmania amazonensis; parasite growth; MTT; 72 h; promastigote): > 100 µM
Cc1[nH]c(C)c(-c2ccc(CCc3ccc(C(F)(F)F)cc3)nc2)c(=O)c1Cl  IC50 (HEK293; cell growth or viability): > 10 µM
COc1ccc(-c2nc3ncccn3c2NC(C)(C)CC(C)(C)C)cc1O  IC50 (Leishmania amazonensis; parasite growth; MTT; 72 h; promastigote): > 100 µM
CC1=NN(CNC(=O)c2ccccn2)C(=O)C1=NNn1c(-c2ccccc2)nc2ccccc2c1=O  MIC (Trichophyton rubrum; microbial growth; broth dilution): 104 µM (≈ 50 µg/mL)
COc1ccc(S(=O)(=O)c2ccc(C)cc2)c(OC)c1OC  IC50 (Leishmania braziliensis; parasite growth; MTT; 24 h; promastigote): 91.7 µM
CC(=O)NCN1N=C(C)C(=NNn2c(-c3ccccc3)nc3ccccc3c2=O)C1=O  MIC (Trichophyton rubrum; microbial growth; broth dilution): 120 µM (≈ 50 µg/mL)
COc1ccc([S+]([O-])c2ccc(OC)c(OC)c2OC)cc1 (stereo not drawn)  IC50 (Leishmania braziliensis; parasite growth; MTT; promastigote): 15 µM
CCc1ccc(C(=O)NC(=O)c2ccccc2O)cc1  IC50 (HEK293; cell growth or viability): > 10 µM
O=C(Nc1ccccc1-c1ccc(F)c(F)c1)c1nccnc1C(F)(F)F  EC50 (Rhizoctonia solani; microbial growth): 0.2 µg/mL (≈ 0.527 µM)
